From ChEMBL document CHEMBL3244028, “Synthesis and antiinflammatory activity of 6,11-dihydro-11-oxodibenzo[b,e]thiepinalkanoic acids and related compounds” (J Med Chem, 1978)

Columns and labels:
[1] = system: Rattus norvegicus; experiment: Antiinflammatory activity in rat assessed as inhibition of carrageenan-induced paw edema compound administered orally 1 hr prior challenge relative to phenylbutazone; type: functional
Summary of the method: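 Female rats, 80-90 g, given test agent in "Government diluting fluid" 1 h before carrageenan injection into one hind paw. Rats killed 4 h after dosing; both hind paws excised and weighed. Potency relative to phenylbutazone read from dose-response plots of percent weight increase of inflamed over noninflamed paw. Usually at least three doses, six rats per dose.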

[2] = system: Mus musculus; experiment: Analgesic activity in mouse assessed as inhibition of phenylquinone-induced writhing administered orally 20 mins prior challenge relative to aspirin; type: functional
Summary of the method: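 Male mice, 18-20 g, dosed orally in "Government diluting fluid" vehicle, then given phenylquinone intraperitoneally 20 min later. Writhing observed over the following 10 min. Eight to ten mice per dose. Potency relative to aspirin taken from dose-response plots.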

[3] = system: Rattus norvegicus; experiment: Antiinflammatory activity in rat assessed as inhibition of cotton pellet granuloma at 0.5 to 4 mg/kg/day, po administered for 7 days starting same day of challenge measured on day 7 relative to indomethacin; type: functional
Summary of the method: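 Cotton pellet granuloma in rats, by a modification of Meier's method. Vehicle "Government diluting fluid".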

[4] = system: Rattus norvegicus; experiment: Antiinflammatory activity in rat arthritis model assessed as inhibition of Freund's adjuvant-induced swelling compound administered orally bid for 17 days starting on day 1 of challenge measured on day 18 relative to naproxen; type: functional
[5] = species on record: Rattus norvegicus; experiment: Toxicity in rat assessed as gastric irritation (erosion) in starved rats; settings: in vivo
[6] = system: Canis familiaris; experiment: Toxicity in dog assessed as emesis at 5 mg/kg, po administered as single dose; type: organism-based, Canis lupus familiaris; set-up: dose 5 mg/kg, route oral; settings: in vivo
Summary of the method: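 Dogs given one oral dose (5, 10 or 30 mg/kg). Animals watched for signs of gastrointestinal intolerance, including emesis.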

O=C(O)Cc1ccc2c(c1)C=Cc1ccccc1S2(=O)=O
fold change (FC) [1]: 0.4
fold change (FC) [2]: 0.4

O=C(O)Cc1ccc2c(c1)CCc1ccccc1S2
fold change (FC) [1]: 7
fold change (FC) [3]: 0.07
fold change (FC) [2]: 3
fold change (FC) [4]: 0.5

O=C(O)Cc1cccc2c1SCc1ccccc1C2=O
fold change (FC) [1]: <0.4

CC(C(=O)O)c1ccc2c(c1)SCc1ccccc1C2=O (racemic)
fold change (FC) [1]: 115
ED50 [5]: 2 mg/kg
fold change (FC) [3]: 2
fold change (FC) [2]: 20
fold change (FC) [4]: 70
Activity [6]: Toxic

O=C(O)Cc1ccc2c(c1)CCc1ccccc1O2
fold change (FC) [1]: 0.4
fold change (FC) [2]: 1

O=C(O)Cc1ccc2c(c1)[S+]([O-])Cc1ccccc1C2=O (racemic)
fold change (FC) [1]: 0.5
fold change (FC) [2]: <=0.5

O=C(O)Cc1ccc2c(c1)SCc1ccccc1C2=O [TIOPINAC]
fold change (FC) [1]: 40
fold change (FC) [3]: 0.8
fold change (FC) [2]: 14
fold change (FC) [4]: 10
Activity [6]: Non-toxic

O=C(O)Cc1ccc2c(c1)CSc1ccccc1C2=O
fold change (FC) [1]: 1
fold change (FC) [2]: 1

O=C(O)Cc1ccc2c(c1)C=Cc1ccccc1S2
fold change (FC) [1]: 2
fold change (FC) [2]: <1

O=C(O)Cc1ccc2c(c1)CCc1ccccc1S2(=O)=O
fold change (FC) [1]: 0.4
fold change (FC) [2]: 1

O=C(O)Cc1ccc2c(c1)Sc1ccccc1C(=O)C2
fold change (FC) [1]: 0.4
fold change (FC) [2]: 1

O=C(O)Cc1ccc2c(c1)CC(=O)c1ccccc1O2
fold change (FC) [1]: <0.6
fold change (FC) [2]: <0.2

C1CCC(NC2CCCCC2)CC1.CC(C(=O)O)c1ccc2c(c1)CCc1ccccc1S2 (racemic)
fold change (FC) [1]: 3
fold change (FC) [2]: 5

O=C(O)Cc1ccc2c(c1)SCc1ccccc1C2O (racemic)
fold change (FC) [1]: <1
fold change (FC) [2]: <0.3

C1CCC(NC2CCCCC2)CC1.CC(C(=O)O)c1ccc2c(c1)CSc1ccccc1C2=O (stereo not given)
fold change (FC) [1]: 2
fold change (FC) [2]: 2.5

CC(C(=O)O)c1ccc2c(c1)SCc1sccc1C2=O (racemic)
fold change (FC) [1]: 13
fold change (FC) [2]: 20

O=C(O)Cc1ccc2c(c1)Sc1ccccc1CC2
fold change (FC) [1]: 0.2
fold change (FC) [2]: 2

O=C(O)Cc1ccc2c(c1)S(=O)(=O)Cc1ccccc1C2=O
fold change (FC) [1]: <0.2
fold change (FC) [2]: 0.2

O=C(O)Cc1ccc2c(c1)CCc1ccccc1[S+]2[O-] (racemic)
fold change (FC) [1]: <=0.2
fold change (FC) [2]: 0.8

C1CCC(NC2CCCCC2)CC1.CCC(C(=O)O)c1ccc2c(c1)SCc1ccccc1C2=O (stereo not given)
fold change (FC) [1]: 20
fold change (FC) [2]: 4

O=C(O)Cc1ccc2c(c1)Sc1ccccc1C=C2
fold change (FC) [1]: <0.2
fold change (FC) [2]: <1

O=C(O)Cc1ccc2c(c1)C(=O)c1ccccc1CS2
fold change (FC) [1]: 0.3
fold change (FC) [2]: 1.5

O=C(O)Cc1ccc2c(c1)SCc1sccc1C2=O
fold change (FC) [1]: 4
fold change (FC) [2]: 4

O=C(O)Cc1ccc2c(c1)C=Cc1ccccc1O2
fold change (FC) [1]: <0.4
fold change (FC) [2]: 0.3

O=C(O)Cc1ccc2c(c1)SCc1ccccc1C2
fold change (FC) [1]: 2
fold change (FC) [2]: 1

O=C(O)Cc1ccc2c(c1)CC(=O)c1ccccc1S2
fold change (FC) [1]: 0.4
fold change (FC) [2]: 1
